In ChEMBL document CHEMBL4699441, “Identification and Preclinical Evaluation of the Bicyclic Pyrimidine γ-Secretase Modulator BMS-932481” (ACS Med Chem Lett, 2019):
In brackets after ≈: the same amount, converted by molar mass. Activity calls are given as the source filed them. The calls are words filed in the database; no cut-off is given here.

Key:
[1] = Reduction in amyloid beta (1 to 42) secretion in brain in triple transgenic LaFerla mouse at 30 mg/kg, po measured after 3 hrs relative to control; format: functional
In short: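 Triple transgenic LaFerla mice (APP Swedish, MAPT P301L, PSEN1 M146V) given 30 mg/kg po; brain Aβ1-42 measured 3 h postdose; n = 3.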

[2] = target: T1, UDP-glucuronosyltransferase 1A1 (Homo sapiens, UniProt P22309); test: Inhibition of human UGT1A1; format: ADME
T1 sequence (P22309 whole entry): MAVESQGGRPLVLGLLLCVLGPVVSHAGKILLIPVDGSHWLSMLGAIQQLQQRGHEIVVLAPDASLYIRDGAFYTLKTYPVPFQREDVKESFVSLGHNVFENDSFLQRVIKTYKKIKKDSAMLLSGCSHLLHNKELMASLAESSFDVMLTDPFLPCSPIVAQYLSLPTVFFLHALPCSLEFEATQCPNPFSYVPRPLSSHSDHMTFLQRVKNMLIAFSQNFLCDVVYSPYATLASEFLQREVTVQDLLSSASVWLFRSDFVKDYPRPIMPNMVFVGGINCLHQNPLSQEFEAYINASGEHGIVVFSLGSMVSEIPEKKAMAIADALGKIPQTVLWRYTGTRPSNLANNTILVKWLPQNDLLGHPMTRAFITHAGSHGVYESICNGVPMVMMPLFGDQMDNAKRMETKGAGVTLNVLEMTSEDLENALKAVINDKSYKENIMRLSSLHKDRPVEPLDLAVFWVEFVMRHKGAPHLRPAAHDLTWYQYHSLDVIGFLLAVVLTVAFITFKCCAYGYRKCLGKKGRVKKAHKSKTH

[3] = system: H4; test: Inhibition of amyloid beta (1 to 42) secretion in human H4 cells overexpressing APP incubated for 24 hrs by MALDI-TOF mass spectrometric analysis; format: functional, cell-based
[4] = Ratio of drug level in brain to plasma in Harlan Sprague-Dawley rat at 10 mg/kg, po measured after 5 hrs; format: ADME, organism-based; settings: read-out: BPR
[5] = system: Brain; test: Antialzheimer activity in rat brain assessed as reduction in amyloid beta (1 to 42) AUC at 3 mg/kg measured after 24 hrs relative to control; format: functional; set-up: scale not given: the % may be the effect or the level left
In short: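 Rats dosed orally; brain Aβ1-42 followed over 24 h, and the reduction in brain Aβ1-42 AUC integrated over 0–24 h was fitted to an indirect response PK/PD model.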

[6] = Inhibition of total amyloid beta secretion in human H4 cells overexpressing APP at 50 uM; format: cell-based
[7] = Fraction unbound in Sprague-Dawley rat plasma measured after 24 hrs by LC-MS/MS analysis; format: ADME, cell-free
[8] = target: T2, Cytochrome P450 2B6 (Homo sapiens, UniProt P20813); test: Inhibition of CYP2B6 in human liver microsomes; format: ADME
T2 sequence (P20813 whole entry): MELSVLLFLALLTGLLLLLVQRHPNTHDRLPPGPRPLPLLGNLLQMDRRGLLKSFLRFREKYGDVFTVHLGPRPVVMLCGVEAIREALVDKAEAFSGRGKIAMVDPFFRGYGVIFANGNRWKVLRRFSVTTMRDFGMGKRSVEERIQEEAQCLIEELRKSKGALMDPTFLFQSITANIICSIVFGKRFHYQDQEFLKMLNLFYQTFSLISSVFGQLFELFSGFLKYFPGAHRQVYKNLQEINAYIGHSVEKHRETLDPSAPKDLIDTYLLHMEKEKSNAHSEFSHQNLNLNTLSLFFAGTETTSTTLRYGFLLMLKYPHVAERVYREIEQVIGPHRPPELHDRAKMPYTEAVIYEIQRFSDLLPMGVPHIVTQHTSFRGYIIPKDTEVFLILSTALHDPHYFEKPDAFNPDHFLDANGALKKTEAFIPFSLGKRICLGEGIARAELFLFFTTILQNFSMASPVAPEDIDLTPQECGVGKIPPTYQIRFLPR

[9] = target: T3, Cytochrome P450 3A4 (Homo sapiens, UniProt P08684); test: Inhibition of CYP3A4 in human liver microsomes measured after 30 mins; format: ADME
[10] = target: T3, Cytochrome P450 3A4; test: Time dependent inhibition of CYP3A4 in human liver microsomes assessed as inhibition constant; format: ADME
[11] = Efflux ratio of permeability in human Caco2 cells; format: ADME, cell-based; settings: caco-2
[12] = Dissociation constant, pKa of compound by spectrophotometric analysis; format: physicochemical
[13] = Aqueous solubility of the compound at pH 1; format: physicochemical; settings: buffer
[14] = Volume of steady state distribution in cynomolgus monkey at 1 mg/kg, iv measured up to 24 hrs by LC-MS/MS analysis; format: ADME, organism-based, Macaca fascicularis; settings: in vivo
In short: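 Male Beagle dog or male cynomolgus monkey; 1 mg/kg as 5 min iv infusion in 9:1 PEG:EtOH; n = 3; volume of distribution at steady state.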

[15] = Oral bioavailability in cynomolgus monkey at 1 mg/kg dosed as nano suspension measured up to 24 hrs by LC-MS/MS analysis; format: ADME, organism-based, Macaca fascicularis; settings: in vivo
In short: (§1)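 Oral dosing as a nanosuspension in Sprague–Dawley rat, male Beagle dog and male cynomolgus monkey; dogs pretreated with pentagastrin.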

[16] = Oral bioavailability in Beagle dog at 1 mg/kg dosed as nano suspension measured up to 24 hrs by LC-MS/MS analysis; format: ADME, organism-based, Canis lupus familiaris; settings: in vivo; in short: as §1
[17] = Cardiotoxicity in unconscious telemeterized rabbit assessed as increase in QTcv time at 3 mg/kg; format: toxicity, organism-based, Oryctolagus cuniculus; settings: in vivo
[18] = Cardiotoxicity in unconscious telemeterized rabbit assessed as increase in QTcf time at 10 mg/kg; format: toxicity, organism-based, Oryctolagus cuniculus; settings: in vivo
[19] = Cardiotoxicity in unconscious telemeterized rabbit assessed as increase in QTcv time at 10 mg/kg; format: toxicity, organism-based, Oryctolagus cuniculus; settings: in vivo
[20] = Hemodynamic activity in unconscious telemeterized rabbit assessed as decrease in heart rate at >= 10 mg/kg; format: ADME, organism-based, Oryctolagus cuniculus; settings: in vivo
[21] = Hemodynamic activity in conscious telemeterized rat assessed as change in heart rate at >= 10 mg/kg; format: ADME, organism-based; settings: in vivo
[22] = Toxicity in rat assessed as change in gamma-secretase modulator function at 100 mg/kg, po administered for 2 week; format: organism-based; settings: in vivo, 336 h, time 2 weeks
[23] = Cmax in Beagle dog at 300 mg/kg, po measured up to 24 hrs by LC-MS/MS analysis; format: ADME, organism-based, Canis lupus familiaris; set-up: route oral, dose 300 mg/kg, time >=24; settings: in vivo
In short: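 Dogs given an acute single oral dose of 300 mg/kg; plasma Cmax and AUC measured alongside bilirubin and other clinical pathology assessments.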

[24] = Toxicity in Beagle dog assessed as hyperbilirubinemia at 150 mg/kg, po administered for 1 month; format: organism-based, Canis lupus familiaris; settings: in vivo, 730 h, time 1 months
In short: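 One-month oral toxicity study in dogs; high dose 150 mg/kg; bilirubin assessed.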

[25] = Toxicity in rat assessed as stress at 100 mg/kg, po administered for 2 week; format: organism-based; settings: in vivo, 336 h, time 2 weeks

T3 sequence (P08684 whole entry): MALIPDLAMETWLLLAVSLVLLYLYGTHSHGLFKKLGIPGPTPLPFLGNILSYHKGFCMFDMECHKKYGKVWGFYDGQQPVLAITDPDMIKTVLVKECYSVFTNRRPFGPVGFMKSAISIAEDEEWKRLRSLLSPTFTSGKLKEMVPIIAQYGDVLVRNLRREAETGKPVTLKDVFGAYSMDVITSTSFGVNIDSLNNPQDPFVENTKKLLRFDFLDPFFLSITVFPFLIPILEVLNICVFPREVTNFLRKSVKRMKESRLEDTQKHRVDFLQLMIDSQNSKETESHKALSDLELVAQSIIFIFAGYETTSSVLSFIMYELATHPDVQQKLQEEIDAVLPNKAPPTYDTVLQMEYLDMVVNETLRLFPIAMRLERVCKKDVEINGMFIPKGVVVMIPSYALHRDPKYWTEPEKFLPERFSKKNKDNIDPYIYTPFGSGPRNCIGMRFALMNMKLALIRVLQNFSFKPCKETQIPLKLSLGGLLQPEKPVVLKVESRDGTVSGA

CNc1nc(Nc2ccc(-n3cnc(C)n3)c(OC)c2)nc2c1CC[C@H]2c1ccc(F)cc1
inhibition in vivo at 30 mg/kg [1]: 81% | IC50 [2]: 1400 nM | inhibition [3]: Active | Kp at 5 h [4]: 0.23 | Activity [5]: 45% | inhibition at 50 µM [6]: 30% | Fu [7]: 0.7% | IC50 [8]: > 40000 nM | IC50 [9]: 200 nM | Ki [10]: 83000 nM | Ratio [11]: 0.8 | pKa [12]: 5.9 | solubility [13]: 19 µg/mL (≈ 42.6 µM) | Vdss [14]: 5.4 L/kg | F [15]: 45% | F [16]: 85% | Time [17]: 4 ms | Time [18]: 3 ms | Time [19]: 10 ms | Activity [20]: Non-Toxic | Activity [21]: Non-Toxic | Activity [22]: Non-Toxic | Cmax [23]: 14 µM | Activity [24]: Toxic | Activity [25]: Non-Toxic
